Consider four compounds from publication PMC6456254 (ACS chemical neuroscience, 2018).

The subject of data set [1] is M1. Conditions: cited from earlier work.
Another data set deals with M2 and M4. Particulars: cited from earlier work.
The next data set can be described thus: Solubility in SGF. Particulars: pH 1.6. The format is physicochemical.
Data set [2] can be described thus: Predicted hepatic clearance, rat. The format is in vitro ADME.
Data set [3] relates to M1. The format is cell-based. Particulars: high expressing recombinant cell lines, species not stated.
In a further data set the target is T1, rat M1 (Rattus norvegicus, UniProt P08482).
T1 sequence (P08482 1-460): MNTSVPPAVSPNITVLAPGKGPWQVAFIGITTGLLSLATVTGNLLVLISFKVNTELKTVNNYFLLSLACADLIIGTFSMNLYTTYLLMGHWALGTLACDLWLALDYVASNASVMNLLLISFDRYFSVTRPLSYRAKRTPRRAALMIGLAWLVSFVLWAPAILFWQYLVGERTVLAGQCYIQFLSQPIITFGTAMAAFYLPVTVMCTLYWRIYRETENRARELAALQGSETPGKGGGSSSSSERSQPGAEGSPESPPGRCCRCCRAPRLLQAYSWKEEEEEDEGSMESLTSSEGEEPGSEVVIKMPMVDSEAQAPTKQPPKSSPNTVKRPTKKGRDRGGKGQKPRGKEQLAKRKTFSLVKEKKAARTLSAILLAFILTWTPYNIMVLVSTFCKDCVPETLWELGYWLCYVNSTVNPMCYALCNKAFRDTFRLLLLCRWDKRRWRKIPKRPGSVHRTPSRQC
Kind of data set: Rat M1 functional assay in high expressing M1 cell line. Particulars: rat M1, up to 30 μM. The format is cell-based. Summed up: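 Calcium mobilization in CHO cells expressing rat M1. Agonist mode adds no exogenous acetylcholine, and EC50 is derived from the response. PAM mode is run with a fixed EC20 concentration of acetylcholine. Values are means from three independent experiments, each performed in triplicate.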

Another data set relates to human M2−5. Kind of data set: PAM selectivity versus human M2-5. Particulars: read-out: EC50 vs human M2−5. In kind it is cell-based.
The nature of data set [4]: Predicted hepatic clearance, human. The format is in vitro ADME.
The nature of data set [5]: Fraction unbound in rat plasma. In kind it is in vitro ADME.
Data set [6] in a line: Fraction unbound in human plasma. In kind it is in vitro ADME.

For the compound `COc1ccc(Cn2cc(C(=O)O)c(=O)c3ccccc32)cc1` [compound 1, BQCA], the “mode of M1 pharmacology” value in the data set with M1 [1] was “highly potent and robust M1 ago-PAM”.

Consider `O=C1C(=O)N(Cc2ccc(Br)cc2)c2ccccc21` [compound 9, VU0119498], for which the “activity at M2 and M4” value with M2 and M4 was “inactive”. Besides, the M1 agonist activity entry in the data set on M1 [1] (HTS hit) is listed as “virtually no detectable M1 agonist activity”.

For orientation: solubility means the dissolved amount per volume that the medium holds. On to VU0451725 [compound 10], for which the solubility in “Solubility in SGF” is < 5 µg/mL.

Usually EC50 stands for the midpoint of the concentration-response curve. Regarding VU6005877 [24c], the “predicted hepatic clearance, rat CLhep” value in data set [2] is 31.7 mL/min/kg. Further, the “M1 agonism” value in the data set on M1 [3] is given as “devoid of M1 agonism”. For the same compound, the “agonist activity in high-expressing M1 cell line” value on rat M1 is “no agonist activity”. Also, in the data set on human M2−5, the EC50 is > 30 µM. For the same compound, the “predicted hepatic clearance, human CLhep” value in data set [4] is listed as 13.6 mL/min/kg. Besides, the CLp in “In vivo rat PK” was 7.3 mL/min/kg. In addition, the “fraction unbound in plasma, rat fu” value in [5] turned out to be 0.016. Further, the “fraction unbound in plasma, human fu” value in [6] is recorded as 0.01.
